Experimental data: ChEMBL document CHEMBL1136850, “Neuroprotective activity and evaluation of Hsp90 inhibitors in an immortalized neuronal cell line” (Bioorg Med Chem, 2009)
pEC50: −log10 of the molar value. Active and inactive are the calls of the source. The rule behind the calls is not given here.

Experiments:
SH-SY5Y [1] = assay: Toxicity in retinoic acid-differentiated human SH-SY5Y cells assessed as effect on cell morphology at 10 uM after 24 hrs by trypan blue exclusion method; type: cell-based
Procedure, shortened: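 Retinoic acid-differentiated SH-SY5Y cells (10 μM RA, 7 days) were exposed to 10 μM drug or DMSO without Aβ for 24 h. Neurite morphology was examined by phase-contrast microscopy. Viability was counted by 0.04% trypan blue exclusion.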

SH-SY5Y [2] = assay: Toxicity in human SH-SY5Y cells at 10 uM by trypan blue exclusion method; type: cell-based
SH-SY5Y [3] = assay: Neuroprotection against beta-amyloid peptide 1-42-induced toxicity in retinoic acid-differentiated human SH-SY5Y cells assessed as lactate dehydrogenase release at 1 uM; type: functional
Procedure, shortened: (§1)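 SH-SY5Y cells were differentiated for 7 days with 10 μM retinoic acid until they stopped proliferating and grew neurites. Drug was added 2 h before 10 μM Aβ in serum-free DMEM for 48 h. Released LDH was measured by NADH oxidation (pyruvate 1 mM, NADH 0.2 mM, pH 7.4; […] over 5 min at 25°C). Protection is expressed against Aβ alone, taken as 100% death.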

SH-SY5Y [4] = assay: Neuroprotection against beta-amyloid peptide 1-42-induced toxicity in human SH-SY5Y cells assessed as lactate dehydrogenase release; type: functional, cell-based
Procedure, shortened: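 Proliferating SH-SY5Y cells were grown in DMEM with 10% FBS at 37°C in 5% CO2, then seeded into 96-well plates. Drug or DMSO was given 2 h before 10 μM Aβ in serum-free DMEM for 48 h. LDH released into the cleared medium was read kinetically as NADH oxidation (50 mM phosphate pH 7.4, 1 mM pyruvate, 0.2 mM NADH; […], 5 min, 25°C). Aβ alone was set as 100% cell death. Mean ± S.E.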

SH-SY5Y [5] = assay: Neuroprotection against beta-amyloid peptide 1-42-induced toxicity in retinoic acid-differentiated human SH-SY5Y cells assessed as lactate dehydrogenase release; type: functional, cell-based; procedure, shortened: as §1
SH-SY5Y [6] = assay: Neuroprotection against beta-amyloid peptide 1-42-induced toxicity in retinoic acid-differentiated human SH-SY5Y cells assessed as lactate dehydrogenase release at 10 nM; type: functional, cell-based; procedure, shortened: as §1

| Structure (SMILES) | Activity (SH-SY5Y [1]) | AC50 (SH-SY5Y [2]) | Activity (SH-SY5Y [3]) [%] | pEC50 (SH-SY5Y [4]) | Activity (SH-SY5Y [5]) | Activity (SH-SY5Y [6]) |
| --- | --- | --- | --- | --- | --- | --- |
| CO[C@@H]1[C@@H](O)[C@@H](O)[C@H](Oc2ccc3cc(NC(C)=O)c(=O)oc3c2C)OC1(C)C | Non-toxic | Non-toxic | 70 | 8.83 | – | – |
| CO[C@@H]1[C@@H](O)[C@@H](O)[C@H](Oc2ccc3cc(NC(C)=O)c(=O)oc3c2)OC1(C)C | Non-toxic | – | – | 8.31 | – | – |
| O=C(O[C@@H]1Cc2c(O)cc(O)cc2O[C@@H]1c1cc(O)c(O)c(O)c1)c1cc(O)c(O)c(O)c1 [EPIGALOCATECHIN GALLATE] | – | – | – | 7.40 | – | – |
| CO[C@@H]1[C@@H](O)[C@@H](O)[C@H](Oc2ccc3cc(NC(=O)CCCCCCC(=O)Nc4cc5ccc(O[C@@H]6OC(C)(C)[C@H](OC)[C@@H](O)[C@H]6O)c(C)c5oc4=O)c(=O)oc3c2C)OC1(C)C | Non-toxic | Non-toxic | – | 8.35 | – | – |
| CC1=C(O)C(=O)C=C2C1=CC=C1[C@@]2(C)CC[C@@]2(C)[C@@H]3C[C@](C)(C(=O)O)CC[C@]3(C)CC[C@]12C [CELASTROL] | – | – | – | 7.42 | – | – |
| O=C(O)/C=C/c1nn(Cc2ccc(Cl)cc2Cl)c2cc(C(F)(F)F)ccc12 | – | – | – | – | inactive | – |
| CO[C@@H]1[C@@H](OC(N)=O)[C@@H](O)[C@H](Oc2ccc3c(O)c(NC(=O)c4ccc(O)c(CC=C(C)C)c4)c(=O)oc3c2C)OC1(C)C [NOVOBIOCIN] | Toxic | – | – | 7.32 | Active | Active |
| CC(=O)O[C@@H]1C[C@H]2C(C)(C)C(=O)C=C[C@]2(C)[C@H]2CC[C@@]3(C)[C@H](c4ccoc4)OC(=O)[C@H]4O[C@]43[C@@]21C [GEDUNIN] | – | – | – | 7.41 | – | – |
| COC1=C2C[C@@H](C)C[C@H](OC)[C@H](O)[C@@H](C)/C=C(\C)[C@H](OC(N)=O)[C@@H](OC)/C=C\C=C(/C)C(=O)NC(=CC1=O)C2=O [GELDANAMYCIN] | Toxic | – | – | 7.37 | inactive | Active |
